pIC50: −log10 of the molar value. Activity calls are given as the source filed them. No cut-off for these calls is given here.
Key:
[1] = Aqueous solubility of the compound by HPLC method; format: physicochemical; conditions: buffer
Outline: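 Solubility determined by an HPLC method, with one-point calibration against standards of known concentration. Mean ± SD of at least three independent experiments.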

[2] = Half life in Sprague-Dawley rat at 3.90 mg/kg, po by LC-ESI-MS/MS analysis; format: ADME, organism-based; conditions: in vivo, 3.9 mg/kg
[3] = Oral bioavailability in Sprague-Dawley rat at 3.90 mg/kg by LC-ESI-MS/MS analysis; format: ADME, organism-based; conditions: in vivo, 3.9 mg/kg
KB = assay: Antiproliferative activity against human KB cells after 72 hrs by sulforhodamine B assay; format: functional, cell-based
Outline: (§1)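 Cells grown in ATCC-specified medium with 10% heat-inactivated FBS, penicillin/streptomycin and 10 mM Hepes, at 37 °C under 5% CO2. Seeded, cultured overnight, then exposed to gradient concentrations for 72 h. Growth read by SRB staining; inhibition % = [1−(A450 treated/A450 control)]×100. IC50 obtained by the Logit method from independent experiments.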

[4] = Antiproliferative activity against human KB/VCR cells after 72 hrs by sulforhodamine B assay; format: functional, cell-based; outline: as §1
[5] = Half life in human liver microsomes at 0.1 uM up to 60 mins by LC-MS/MS analysis; format: ADME, microsome
Outline: (§2)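 Compound at 0.1 μM final (0.01% DMSO, 0.005% BSA) incubated at 37 °C with human, rat or mouse liver microsomes (0.33 mg/mL protein) in 0.1 M Tris/HCl pH 7.4, with 5 mM MgCl2 and 1 mM NADPH. Samples taken at 0, 7, 17, 30 and 60 min, quenched by methanol precipitation, centrifuged, and parent measured by LC-MS/MS. T1/2 and Clint derived.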

[6] = Half life in rat liver microsomes at 0.1 uM up to 60 mins by LC-MS/MS analysis; format: ADME, microsome; outline: as §2
Liver [7] = assay: Half life in mouse liver microsomes at 0.1 uM up to 60 mins by LC-MS/MS analysis; format: ADME, microsome; conditions: microsomes, 1 h, 0.1 µM; outline: as §2
Liver [8] = assay: Intrinsic clearance in human liver microsomes assessed as per mg protein up to 60 mins by LC-MS/MS analysis; format: ADME, microsome; conditions: 1 h; outline: as §2
Liver [9] = assay: Intrinsic clearance in rat liver microsomes assessed per mg protein up to 60 mins by LC-MS/MS analysis; format: ADME, microsome; conditions: 1 h
Outline: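 Liver microsomes (0.33 mg/mL protein) in 0.1 M Tris/HCl pH 7.4 with 5 mM MgCl2, 1 mM NADPH, compound at 0.1 μM final (0.01% DMSO, 0.005% BSA), 37 °C; samples at 0, 7, 17, 30, 60 min quenched in methanol, centrifuged, LC-MS/MS; T1/2 and Clint per g protein derived.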

Liver [10] = assay: Intrinsic clearance in mouse liver microsomes assessed per mg protein up to 60 mins by LC-MS/MS analysis; format: ADME, microsome; conditions: 1 h; outline: as §2
HCT-116 [11] = assay: Induction of apoptosis in human HCT116 cells assessed as early apoptotic cells at 2 uM after 48 hrs by Annexin V-FITC/propidium iodide staining-based FACS analysis (reference value: 2.35%); format: functional
HCT-116 [12] = assay: Induction of apoptosis in human HCT116 cells assessed as late apoptotic cells at 2 uM after 48 hrs by Annexin V-FITC/propidium iodide staining-based FACS analysis (reference value: 5.74%); format: functional
HCT-116 [13] = assay: Induction of apoptosis in human HCT116 cells pretreated with Z-VAD-FMK pan-caspase inhibitor for 1 hr assessed as early apoptotic cells at 2 uM after 48 hrs by Annexin V-FITC/propidium iodide staining-based FACS analysis (reference value: 1.34%); format: functional; set-up: scale not given: the % may be the effect or the level left
HCT-116 [14] = assay: Induction of apoptosis in human HCT116 cells pretreated with Z-VAD-FMK pan-caspase inhibitor for 1 hr assessed as late apoptotic cells at 2 uM after 48 hrs by Annexin V-FITC/propidium iodide staining-based FACS analysis (reference value: 3.15%); format: functional; set-up: scale not given: the % may be the effect or the level left
HCT-116 [15] = assay: Induction of apoptosis in human HCT116 cells assessed as cleavage of PARP at 2 uM after 48 hrs by Western blot analysis; format: functional, cell-based
Outline: (§3)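 HCT116 cells, with or without a 1 h pretreatment with 20 μM Z-VAD-FMK, exposed for 48 h. Lysed on ice in Hepes/NaCl/Triton X-100 buffer with protease/phosphatase inhibitors and clarified at 12,000×g. Equal protein run by SDS-PAGE, blotted to nitrocellulose, probed overnight at 4 °C for PARP, caspase 3, caspase 7 and β-actin. HRP secondaries, ECL detection.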

HCT-116 [16] = assay: Induction of apoptosis in human HCT116 cells assessed as activation of caspase 3/7 at 2 uM after 48 hrs by Western blot analysis; format: functional, cell-based; outline: as §3
HCT-116 [17] = assay: Induction of apoptosis in human HCT116 cells pretreated with Z-VAD-FMK pan-caspase inhibitor for 1 hr assessed as activation of caspase 3/7 at 2 uM after 48 hrs by Western blot analysis; format: functional, cell-based; outline: as §3
HCT-116 [18] = assay: Induction of apoptosis in human HCT116 cells pretreated with Z-VAD-FMK pan-caspase inhibitor for 1 hr assessed as cleavage of PARP at 2 uM after 48 hrs by Western blot analysis; format: functional, cell-based; outline: as §3
HCT-116 [19] = assay: Induction of apoptosis in human HCT116 cells assessed as activation of caspase 3/7 at 1.0 to 4.0 uM after 24 hrs by Caspase-Glo 3/7 assay

solubility [1]: < 0.1 µg/mL | half-life [2]: 10.2 min | bioavailability [3]: 0% | pIC50 (KB): 5.23 | half-life at 0.1 µM [5]: 6.45 min | half-life at 0.1 µM [6]: 2.51 min | t1/2 (Liver [7]): Nd(Unstable) | intrinsic clearance (Liver [8]): 325 mL/min/g | intrinsic clearance (Liver [9]): 836 mL/min/g | intrinsic clearance (Liver [10]): Nd(Unstable)
SMILES: Cc1coc2c1C(=O)C(=O)c1c-2ccc2c(C)cccc12 [TANSHINONE I]
pIC50 [4]: 5.36 | Activity (HCT-116 [11]): 3.81% | Activity (HCT-116 [12]): 5.46% | Activity (HCT-116 [13]): 4.24% | Activity (HCT-116 [14]): 7.11% | Activity (HCT-116 [15]): inactive | Activity (HCT-116 [16]): inactive | Activity (HCT-116 [17]): inactive | Activity (HCT-116 [18]): inactive | Activity (HCT-116 [19]): inactive
